Test results reported in ChEMBL document CHEMBL1136272, “Development of a presynaptic 5-HT1A antagonist” (Bioorg Med Chem Lett, 2003).
pIC50: −log10 of the molar value. Each block holds one molecule with its values, some of them ahead of it.

Experiments:
[1] = target: Serotonin 2 (5-HT2) receptor (Rattus norvegicus, UniProt P30994+P08909+P14842); assay: Inhibitory concentration required against 5-hydroxytryptamine 2 receptor in rat cortex using [3H]spiperone
[2] = target: 5-hydroxytryptamine receptor 1B (Rattus norvegicus, UniProt P28564); assay: Inhibitory concentration required against 5-hydroxytryptamine 1B receptor in rat striatum using [3H]5-HT; format: tissue-based
5-hydroxytryptamine receptor 1B, sequence (P28564 whole entry): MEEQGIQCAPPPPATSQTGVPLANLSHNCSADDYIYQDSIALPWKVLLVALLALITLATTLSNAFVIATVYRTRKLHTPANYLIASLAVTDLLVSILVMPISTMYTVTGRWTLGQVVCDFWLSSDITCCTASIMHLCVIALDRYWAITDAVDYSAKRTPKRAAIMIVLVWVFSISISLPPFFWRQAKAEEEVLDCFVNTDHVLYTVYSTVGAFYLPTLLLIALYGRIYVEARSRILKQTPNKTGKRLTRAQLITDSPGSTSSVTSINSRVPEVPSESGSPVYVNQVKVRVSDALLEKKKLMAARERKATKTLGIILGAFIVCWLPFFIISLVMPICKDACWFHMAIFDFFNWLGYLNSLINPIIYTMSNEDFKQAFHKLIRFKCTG

[3] = target: T1, Adrenergic receptor alpha-2 (Rattus norvegicus, UniProt P22086+P19328+P22909); assay: Inhibitory concentration required against Alpha-2 adrenergic receptor in rat cortex [3H]clonidine
T1 sequence (P22086 whole entry): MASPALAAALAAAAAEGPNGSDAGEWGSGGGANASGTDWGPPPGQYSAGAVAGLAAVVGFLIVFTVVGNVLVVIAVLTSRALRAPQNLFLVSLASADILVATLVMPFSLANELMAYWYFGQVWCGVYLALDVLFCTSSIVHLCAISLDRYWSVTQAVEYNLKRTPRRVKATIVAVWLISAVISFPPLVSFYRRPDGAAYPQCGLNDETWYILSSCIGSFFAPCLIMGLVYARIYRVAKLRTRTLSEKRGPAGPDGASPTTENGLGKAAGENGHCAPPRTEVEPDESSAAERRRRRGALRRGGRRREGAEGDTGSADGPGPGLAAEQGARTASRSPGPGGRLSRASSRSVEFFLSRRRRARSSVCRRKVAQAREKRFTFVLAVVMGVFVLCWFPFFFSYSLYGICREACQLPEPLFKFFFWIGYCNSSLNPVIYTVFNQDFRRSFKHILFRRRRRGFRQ
T1 sequence (P19328 whole entry): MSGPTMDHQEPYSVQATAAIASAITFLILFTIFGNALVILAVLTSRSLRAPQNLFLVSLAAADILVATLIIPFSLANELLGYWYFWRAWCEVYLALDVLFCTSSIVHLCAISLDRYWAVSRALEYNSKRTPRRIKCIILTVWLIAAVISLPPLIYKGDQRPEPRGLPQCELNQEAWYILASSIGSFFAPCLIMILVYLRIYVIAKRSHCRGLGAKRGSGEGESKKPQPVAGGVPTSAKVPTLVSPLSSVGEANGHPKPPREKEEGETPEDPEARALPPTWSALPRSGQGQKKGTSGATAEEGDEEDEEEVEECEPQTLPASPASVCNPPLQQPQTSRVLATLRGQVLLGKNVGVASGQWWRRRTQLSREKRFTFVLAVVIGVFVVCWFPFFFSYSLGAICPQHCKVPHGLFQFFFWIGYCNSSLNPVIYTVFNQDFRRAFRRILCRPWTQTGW
T1 sequence (P22909 whole entry): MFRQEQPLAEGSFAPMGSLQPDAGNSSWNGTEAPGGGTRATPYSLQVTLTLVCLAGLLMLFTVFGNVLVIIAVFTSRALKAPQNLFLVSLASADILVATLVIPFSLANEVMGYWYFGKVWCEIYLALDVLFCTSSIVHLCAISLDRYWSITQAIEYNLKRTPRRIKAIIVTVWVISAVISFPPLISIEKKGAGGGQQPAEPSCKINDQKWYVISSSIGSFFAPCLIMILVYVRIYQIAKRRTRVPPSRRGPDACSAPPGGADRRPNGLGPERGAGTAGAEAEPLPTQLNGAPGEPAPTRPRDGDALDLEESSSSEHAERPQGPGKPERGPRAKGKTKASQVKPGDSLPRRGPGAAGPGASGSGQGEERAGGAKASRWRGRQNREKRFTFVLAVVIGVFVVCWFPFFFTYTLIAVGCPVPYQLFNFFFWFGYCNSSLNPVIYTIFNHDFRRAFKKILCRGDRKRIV

[4] = target: Sodium-dependent serotonin transporter (Rattus norvegicus, UniProt P31652); assay: Inhibitory concentration required against 5-HT uptake in rat cortex
Sodium-dependent serotonin transporter, sequence (P31652 whole entry): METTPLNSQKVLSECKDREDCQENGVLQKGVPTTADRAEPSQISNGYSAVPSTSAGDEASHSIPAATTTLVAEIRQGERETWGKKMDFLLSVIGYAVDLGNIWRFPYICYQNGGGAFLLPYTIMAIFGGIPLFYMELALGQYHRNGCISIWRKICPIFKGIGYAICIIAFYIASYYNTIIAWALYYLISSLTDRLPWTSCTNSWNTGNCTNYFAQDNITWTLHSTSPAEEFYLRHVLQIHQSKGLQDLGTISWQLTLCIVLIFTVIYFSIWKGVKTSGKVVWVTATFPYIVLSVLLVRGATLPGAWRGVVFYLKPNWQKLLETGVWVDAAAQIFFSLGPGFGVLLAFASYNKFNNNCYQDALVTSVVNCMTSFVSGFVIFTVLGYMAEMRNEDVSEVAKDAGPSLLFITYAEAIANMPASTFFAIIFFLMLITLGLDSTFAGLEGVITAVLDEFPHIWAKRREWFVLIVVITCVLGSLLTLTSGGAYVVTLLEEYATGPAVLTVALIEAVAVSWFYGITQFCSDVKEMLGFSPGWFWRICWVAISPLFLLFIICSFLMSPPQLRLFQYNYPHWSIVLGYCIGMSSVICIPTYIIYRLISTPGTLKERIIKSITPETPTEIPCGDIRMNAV

[5] = system: Rattus norvegicus; assay: Social interaction time determined in vivo in rat at 1 mg/kg of ip administration; format: functional; conditions: route intraperitoneal
Procedure, shortened: (§1)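 Rat social interaction paradigm with total motor activity counts recorded in the same session. All compounds were given ip, with a saline-treated control group. Combination arms gave a 0.1 mg/kg agent together with a second agent at 1 mg/kg, both ip. Social interaction time (s) and motor counts are reported as mean ± SEM, with significance tested against saline control.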

[6] = system: Rattus norvegicus; assay: In vivo motor activity determined in rat at 1 mg/kg of ip administration; format: functional; conditions: route intraperitoneal; procedure, shortened: as §1
[7] = target: T2, Adrenergic receptor alpha-1 (Rattus norvegicus, UniProt P15823+P23944+P43140); assay: Inhibitory concentration required against alpha-1 adrenergic receptor in rat cortex using [3H]-WB- 4101
T2 sequence (P15823 whole entry): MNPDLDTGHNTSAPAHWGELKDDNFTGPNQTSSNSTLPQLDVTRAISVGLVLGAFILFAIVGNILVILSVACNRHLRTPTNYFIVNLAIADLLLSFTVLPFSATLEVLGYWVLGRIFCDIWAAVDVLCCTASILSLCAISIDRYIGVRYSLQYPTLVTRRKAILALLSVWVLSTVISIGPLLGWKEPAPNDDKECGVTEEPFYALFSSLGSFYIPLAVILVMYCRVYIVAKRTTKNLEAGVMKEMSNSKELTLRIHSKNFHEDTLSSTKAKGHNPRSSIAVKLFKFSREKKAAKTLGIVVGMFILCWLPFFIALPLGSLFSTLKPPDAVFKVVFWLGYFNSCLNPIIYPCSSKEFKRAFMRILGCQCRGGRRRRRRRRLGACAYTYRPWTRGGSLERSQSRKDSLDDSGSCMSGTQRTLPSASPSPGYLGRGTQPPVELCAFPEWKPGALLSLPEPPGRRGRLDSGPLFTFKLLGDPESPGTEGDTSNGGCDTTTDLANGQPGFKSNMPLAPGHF
T2 sequence (P23944 whole entry): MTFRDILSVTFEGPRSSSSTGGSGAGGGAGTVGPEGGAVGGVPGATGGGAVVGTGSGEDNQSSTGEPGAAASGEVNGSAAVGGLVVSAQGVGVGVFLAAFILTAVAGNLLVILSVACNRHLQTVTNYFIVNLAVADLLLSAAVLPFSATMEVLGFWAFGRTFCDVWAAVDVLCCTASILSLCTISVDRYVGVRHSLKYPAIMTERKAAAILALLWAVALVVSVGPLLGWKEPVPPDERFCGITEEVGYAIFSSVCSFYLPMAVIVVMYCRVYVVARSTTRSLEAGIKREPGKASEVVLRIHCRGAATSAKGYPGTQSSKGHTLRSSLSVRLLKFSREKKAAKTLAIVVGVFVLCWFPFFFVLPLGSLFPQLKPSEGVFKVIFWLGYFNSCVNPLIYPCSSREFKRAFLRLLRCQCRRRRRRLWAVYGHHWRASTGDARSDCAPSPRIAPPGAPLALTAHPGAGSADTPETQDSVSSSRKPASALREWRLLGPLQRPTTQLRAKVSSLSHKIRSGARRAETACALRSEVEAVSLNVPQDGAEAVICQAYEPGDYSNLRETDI
T2 sequence (P43140 whole entry): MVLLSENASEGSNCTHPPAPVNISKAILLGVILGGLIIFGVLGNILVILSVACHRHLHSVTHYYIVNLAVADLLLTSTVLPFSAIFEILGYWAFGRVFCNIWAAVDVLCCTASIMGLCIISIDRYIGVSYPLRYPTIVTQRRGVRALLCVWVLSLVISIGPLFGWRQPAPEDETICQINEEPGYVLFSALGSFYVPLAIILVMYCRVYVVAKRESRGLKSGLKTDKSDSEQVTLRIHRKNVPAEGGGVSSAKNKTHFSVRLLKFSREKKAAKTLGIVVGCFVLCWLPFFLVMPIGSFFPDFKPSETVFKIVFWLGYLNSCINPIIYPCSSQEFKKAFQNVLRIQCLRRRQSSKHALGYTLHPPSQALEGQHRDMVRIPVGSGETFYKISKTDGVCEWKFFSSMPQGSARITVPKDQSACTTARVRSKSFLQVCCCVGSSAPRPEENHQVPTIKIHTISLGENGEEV

[8] = target: T3, 5-hydroxytryptamine receptor 1A (Rattus norvegicus, UniProt P19327); assay: Inhibition of the 5-hydroxytryptamine 1A receptor in rat dorsal raphe
T3 sequence (P19327 whole entry): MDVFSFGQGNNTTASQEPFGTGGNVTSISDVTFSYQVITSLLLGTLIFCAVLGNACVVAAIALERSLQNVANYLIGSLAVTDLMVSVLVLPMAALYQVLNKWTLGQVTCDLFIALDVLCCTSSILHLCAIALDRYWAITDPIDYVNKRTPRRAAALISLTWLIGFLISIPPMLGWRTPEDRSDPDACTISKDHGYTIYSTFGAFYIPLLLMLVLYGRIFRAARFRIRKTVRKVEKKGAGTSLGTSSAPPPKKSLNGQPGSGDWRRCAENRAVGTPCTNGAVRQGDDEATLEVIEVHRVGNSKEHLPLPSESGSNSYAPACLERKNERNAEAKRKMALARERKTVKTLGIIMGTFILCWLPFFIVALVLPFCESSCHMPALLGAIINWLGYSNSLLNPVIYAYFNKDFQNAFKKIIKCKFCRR

[9] = target: D(2) dopamine receptor (Rattus norvegicus, UniProt P61169); assay: Inhibitory concentration required against Dopamine receptor D2 in rat striatum; format: tissue-based
D(2) dopamine receptor, sequence (P61169 whole entry): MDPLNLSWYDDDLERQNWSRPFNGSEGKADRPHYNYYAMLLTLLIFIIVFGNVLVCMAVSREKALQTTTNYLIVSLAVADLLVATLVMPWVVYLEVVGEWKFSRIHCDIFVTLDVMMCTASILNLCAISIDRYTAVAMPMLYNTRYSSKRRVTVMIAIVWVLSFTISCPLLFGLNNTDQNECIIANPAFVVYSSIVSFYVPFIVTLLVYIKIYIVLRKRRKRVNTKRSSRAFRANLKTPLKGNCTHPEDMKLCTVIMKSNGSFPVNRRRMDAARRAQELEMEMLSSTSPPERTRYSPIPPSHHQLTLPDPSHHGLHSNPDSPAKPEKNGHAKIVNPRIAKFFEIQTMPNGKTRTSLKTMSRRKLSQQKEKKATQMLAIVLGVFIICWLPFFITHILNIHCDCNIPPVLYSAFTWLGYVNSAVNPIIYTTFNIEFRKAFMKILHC

[10] = system: Rattus norvegicus; assay: Social interaction time determined in vivo in rat at 0.1 + 1 mg/kg of ip administration; format: functional; conditions: route intraperitoneal; procedure, shortened: as §1
[11] = system: Rattus norvegicus; assay: In vivo motor activity determined in rat at 0.1 + 1 mg/kg of ip administration; format: functional; conditions: route intraperitoneal; procedure, shortened: as §1

pIC50 [8]: 7.57
SMILES: OC1(c2ccc3c(c2)OCO3)CCC(N2CCN(Cc3ccc(F)cc3)CC2)CC1 (configuration not stated)

pIC50 [8]: 7.68
SMILES: OC1(c2ccc3c(c2)OCO3)CCC(N2CCN(Cc3cc(F)cc(F)c3)CC2)CC1 (configuration not stated)

pIC50 [8]: 9.12
SMILES: COc1ccc(F)c(CN2CCN(C3CCC(O)(c4ccc5c(c4)OCO5)CC3)CC2)c1 (configuration not stated)

pIC50 [8]: 8.59
SMILES: OC1(c2ccc3c(c2)OCO3)CCC(N2CCN(Cc3cc(F)ccc3F)CC2)CC1 (configuration not stated)

pIC50 [8]: 7.77
SMILES: OC1(c2ccc3c(c2)OCO3)CCC(N2CCN(Cc3cccc(F)c3F)CC2)CC1 (configuration not stated)

The remaining lines, values behind:

SMILES: COc1cccc(CN2CCN(C3CCC(O)(c4ccc5c(c4)OCO5)CC3)CC2)c1 (configuration not stated)
IC50 [1]: 28 µM
pIC50 [2]: < 4.00
IC50 [3]: 1.1 µM
pIC50 [4]: 5.52
Time [5]: 65 s
Motor activity [6]: 5140 Counts
IC50 [7]: 1.5 µM
pIC50 [8]: 8.66
pIC50 [9]: 5.32

SMILES: COc1cccc(CN2CCN(C3CCC(O)(c4ccc5c(c4)OCO5)CC3)CC2)c1.OC(CCCN1CCN(c2ncc(F)cn2)CC1)c1ccc(F)cc1 (configuration not stated)
Time [10]: 49 s
Motor activity [11]: 5400 Counts

SMILES: OC1(c2ccc3c(c2)OCO3)CCC(N2CCN(Cc3ccc(F)c(F)c3)CC2)CC1 (configuration not stated)
pIC50 [8]: 7.47

SMILES: COc1ccccc1C1(O)CCC(N2CCN(Cc3ccccc3)CC2)CC1 (configuration not stated)
pIC50 [8]: 7.22

SMILES: COc1cccc(CN2CCN(C3CCC(O)(c4ccc5c(c4)OCO5)CC3)CC2)c1.OC1(c2ccc3c(c2)OCO3)CCC(N2CCN(Cc3ccccc3)CC2)CC1 (configuration not stated)
Time [10]: 53 s
Motor activity [11]: 5100 Counts

SMILES: OC1(c2ccc3c(c2)OCO3)CCC(N2CCN(Cc3cccc(Cl)c3)CC2)CC1 (configuration not stated)
pIC50 [8]: 8.22

SMILES: OC1(c2ccc3c(c2)OCO3)CCC(N2CCN(Cc3ccc(F)cc3F)CC2)CC1 (configuration not stated)
pIC50 [8]: 7.24

SMILES: OC1(c2ccc3c(c2)OCO3)CCC(N2CCN(Cc3ccccc3F)CC2)CC1 (configuration not stated)
pIC50 [8]: 8.00

SMILES: OC1(c2ccc3c(c2)OCO3)CCC(N2CCN(Cc3ccccc3Cl)CC2)CC1 (configuration not stated)
pIC50 [8]: 8.72

SMILES: COc1cccc(CN2CCN(C3CCC(O)(c4ccc5c(c4)OCO5)CC3)CC2)c1.O=C1CC2(CCCC2)CC(=O)N1CCCCN1CCN(c2ncccn2)CC1 (configuration not stated)
Time [10]: 51 s
Motor activity [11]: 4600 Counts

SMILES: OC1(c2ccc3c(c2)OCO3)CCC(N2CCN(Cc3cccc(F)c3)CC2)CC1 (configuration not stated)
pIC50 [8]: 7.89
